From ChEMBL document CHEMBL3232886, “C-17 lactam-bearing limonoids from the twigs and leaves of Amoora tsangii” (J Nat Prod, 2014)
Calls of active or inactive are those of the source. The calls are words filed in the database; no cut-off is given here.

Key:
[1] = molecular target: Nuclear factor NF-kappa-B complex (Homo sapiens) (UniProt Q00653+P19838+Q04206); assay: Inhibition of NF-kappaB in human HepG2 cells assessed as inhibition of TNF-alpha-induced luciferase reporter gene expression at 10 uM preincubated for 1 hr followed by TNF-alpha stimulation measured after 4 hrs relative to control; assay type: cell-based
Chain of Nuclear factor NF-kappa-B complex (Homo sapiens) (P19838 whole entry, looked up): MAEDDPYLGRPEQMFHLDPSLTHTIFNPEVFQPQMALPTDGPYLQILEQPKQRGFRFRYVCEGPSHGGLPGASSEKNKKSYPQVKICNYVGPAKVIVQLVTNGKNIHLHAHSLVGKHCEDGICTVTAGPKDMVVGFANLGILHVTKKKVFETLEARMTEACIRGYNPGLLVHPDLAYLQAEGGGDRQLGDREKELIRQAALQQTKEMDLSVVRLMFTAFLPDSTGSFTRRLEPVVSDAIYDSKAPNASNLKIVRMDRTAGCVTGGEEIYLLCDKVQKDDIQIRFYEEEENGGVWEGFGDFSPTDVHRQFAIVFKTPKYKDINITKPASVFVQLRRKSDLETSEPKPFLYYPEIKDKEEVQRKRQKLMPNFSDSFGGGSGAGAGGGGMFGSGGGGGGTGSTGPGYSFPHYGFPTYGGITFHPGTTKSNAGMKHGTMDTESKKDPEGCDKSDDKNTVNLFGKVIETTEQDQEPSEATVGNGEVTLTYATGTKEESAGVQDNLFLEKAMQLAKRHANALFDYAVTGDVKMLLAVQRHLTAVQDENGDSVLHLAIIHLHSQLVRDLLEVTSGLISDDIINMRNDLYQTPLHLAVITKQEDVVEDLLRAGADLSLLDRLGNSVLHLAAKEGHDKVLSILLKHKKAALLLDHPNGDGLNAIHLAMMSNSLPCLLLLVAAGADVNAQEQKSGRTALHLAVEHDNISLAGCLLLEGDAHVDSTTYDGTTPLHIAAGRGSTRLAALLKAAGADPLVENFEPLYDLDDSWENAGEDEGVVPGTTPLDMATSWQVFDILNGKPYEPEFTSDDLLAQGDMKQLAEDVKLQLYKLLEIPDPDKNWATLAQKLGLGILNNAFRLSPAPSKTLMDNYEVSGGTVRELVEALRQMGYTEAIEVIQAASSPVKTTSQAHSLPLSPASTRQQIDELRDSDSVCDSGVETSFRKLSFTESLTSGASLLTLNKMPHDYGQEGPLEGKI
Chain of Nuclear factor NF-kappa-B complex (Homo sapiens) (Q00653 whole entry, looked up): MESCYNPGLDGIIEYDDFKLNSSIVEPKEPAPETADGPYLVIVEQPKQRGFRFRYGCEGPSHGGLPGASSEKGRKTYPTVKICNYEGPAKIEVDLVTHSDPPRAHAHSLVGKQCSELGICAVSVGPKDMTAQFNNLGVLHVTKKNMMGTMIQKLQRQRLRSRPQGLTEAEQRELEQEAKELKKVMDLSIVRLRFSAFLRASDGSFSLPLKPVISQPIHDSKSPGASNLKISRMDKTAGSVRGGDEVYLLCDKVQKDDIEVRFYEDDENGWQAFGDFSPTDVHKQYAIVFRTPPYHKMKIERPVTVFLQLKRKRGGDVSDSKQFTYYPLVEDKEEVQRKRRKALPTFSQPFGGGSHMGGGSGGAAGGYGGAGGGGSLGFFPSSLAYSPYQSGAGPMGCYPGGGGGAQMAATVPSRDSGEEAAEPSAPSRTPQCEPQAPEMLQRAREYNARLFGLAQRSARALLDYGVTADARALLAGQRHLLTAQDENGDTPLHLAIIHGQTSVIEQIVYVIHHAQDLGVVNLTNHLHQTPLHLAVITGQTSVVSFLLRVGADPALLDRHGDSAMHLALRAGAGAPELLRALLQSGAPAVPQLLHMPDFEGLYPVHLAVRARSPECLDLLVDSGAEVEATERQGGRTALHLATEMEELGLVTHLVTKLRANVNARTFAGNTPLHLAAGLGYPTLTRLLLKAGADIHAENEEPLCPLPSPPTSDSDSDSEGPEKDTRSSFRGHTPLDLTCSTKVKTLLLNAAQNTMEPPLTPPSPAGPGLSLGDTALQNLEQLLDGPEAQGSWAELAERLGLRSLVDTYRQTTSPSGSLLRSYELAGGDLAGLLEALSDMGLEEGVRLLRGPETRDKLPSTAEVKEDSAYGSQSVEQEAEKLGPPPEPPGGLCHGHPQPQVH
Chain of Nuclear factor NF-kappa-B complex (Homo sapiens) (Q04206 whole entry, looked up): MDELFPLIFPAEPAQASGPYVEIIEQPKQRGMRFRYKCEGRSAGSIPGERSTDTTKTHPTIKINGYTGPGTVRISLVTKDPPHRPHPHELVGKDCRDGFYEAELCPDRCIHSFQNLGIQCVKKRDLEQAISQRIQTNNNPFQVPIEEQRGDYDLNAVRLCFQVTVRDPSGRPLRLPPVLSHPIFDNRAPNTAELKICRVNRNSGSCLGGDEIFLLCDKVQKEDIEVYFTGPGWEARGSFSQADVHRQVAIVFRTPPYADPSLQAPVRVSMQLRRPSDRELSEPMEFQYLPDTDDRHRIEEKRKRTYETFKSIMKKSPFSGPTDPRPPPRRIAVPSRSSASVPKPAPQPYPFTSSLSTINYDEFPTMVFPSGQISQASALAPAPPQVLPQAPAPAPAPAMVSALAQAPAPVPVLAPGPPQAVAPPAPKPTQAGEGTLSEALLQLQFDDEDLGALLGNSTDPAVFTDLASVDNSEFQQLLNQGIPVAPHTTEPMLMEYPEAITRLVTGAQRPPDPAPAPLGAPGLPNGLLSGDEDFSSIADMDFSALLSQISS
Summary of the method: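 HepG2 cells stably carrying an NF-κB-luciferase reporter, grown in DMEM with 10% FBS and penicillin/streptomycin at 37 °C, 5% CO2. Seeded overnight at 5 × 10^4 cells/well (24-well), preincubated 1 h with compound at 10 μM, then stimulated with TNFα (10 ng/mL) for 4 h. Luciferase activity read in cell lysates; mean ± SEM, n = 3.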

HepG2 = assay: Cytotoxicity against human HepG2 cells at 10 uM; assay type: cell-based; settings: hepg2, 10 µM

inhibition [1] | Structure (SMILES) | Activity (HepG2)
inactive | C=C1[C@@H]([C@@]2(C)C=CC(=O)OC(C)(C)[C@@H]2CC(=O)OC)[C@@H](OC(C)=O)[C@H](OC(=O)c2ccccc2)[C@@]2(C)[C@H](C3=CC(=O)NC3)C[C@H]3O[C@]132 (relative stereo) | Non-toxic
inactive | C=C1[C@@H]([C@@]2(C)C=CC(=O)OC(C)(C)[C@@H]2CC(=O)OC)[C@@H](OC(C)=O)[C@H](OC(=O)c2ccccc2)[C@@]2(C)[C@H](C3=CCN(C)C3=O)C[C@H]3O[C@]132 | Non-toxic
inactive | C=C1[C@@H]([C@@]2(C)C=CC(=O)OC(C)(C)[C@@H]2CC(=O)OC)[C@@H](OC(C)=O)[C@H](OC(=O)c2ccccc2)[C@@]2(C)[C@H](C3=CCNC3=O)C[C@H]3O[C@]132 (relative stereo) | Non-toxic

The next lines start with the compound.

Structure (SMILES) | inhibition [1] | Activity (HepG2)
C=C1[C@@H]([C@@]2(C)C=CC(=O)OC(C)(C)[C@@H]2CC(=O)OC)[C@@H](OC(C)=O)[C@H](OC(=O)C(C)CC)[C@@]2(C)[C@H](C3=CC(=O)NC3)C[C@H]3O[C@]132 (stereo not given in full) | 64% | Non-toxic
C=C1[C@@H]([C@@]2(C)C=CC(=O)OC(C)(C)[C@@H]2CC(=O)OC)[C@@H](OC(C)=O)[C@H](OC(=O)C(C)CC)[C@@]2(C)[C@H](C3=CCNC3=O)C[C@H]3O[C@]132 (stereo not given in full) | inactive | Non-toxic
